Publication PMC10906133 (Journal of Enzyme Inhibition and Medicinal Chemistry, 2024)

Assays:
[1] = test system: DSS-induced acute colitis in mice; assay: DSS-induced acute colitis model in mice; type: in vivo, C57BL/6 mice; settings: for MPO in colon tissue: day 7, E2 20 mg/kg, sulfasalazine 200 mg/kg, oral
In short: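 Male C57BL/6 mice (16–18 g; n=10 per group) received 5% (wt/vol) DSS in drinking water on days 1–7. Test compound (10 or 20 mg/kg) or sulfasalazine 200 mg/kg was given by gavage in 0.5% CMC-Na on days 1–7; control groups received vehicle. Weight, stool and DAI were scored daily. On day 8: serum ELISA (TNF-α, IL-1β, IL-6), colon length, histology, and colon MPO. Values are mean ± SEM.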

[2] = test system: p-p38, p-ERK and p-JNK (MAPK signalling pathway); assay: Western blot of MAPKs signalling pathway in LPS-treated RAW264.7 cells; type: cell-based; settings: RAW264.7, 2, 1, 0.5 µM 1 h, then LPS 500 ng/mL 30 min
[3] = test system: phosphorylation of IκB and p65 (NF-κB signalling pathway); assay: Western blot of NF-κB signalling pathway in LPS-treated RAW264.7 cells; type: cell-based; settings: RAW264.7, 2, 1, 0.5 µM 1 h, then LPS 500 ng/mL 30 min
In short: (§1)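 RAW264.7 cells (2 × 10^6/well) were cultured overnight, pretreated 1 h with test compound at 2, 1 or 0.5 µM, then stimulated with LPS 0.5 µg/mL. Lysis was in RIPA, followed by SDS-PAGE and PVDF transfer. Primary antibodies (1:1000) were applied overnight at 4 °C, then HRP secondary for 1 h, with ECL detection and β-actin reference. Three repeats; densitometry given as mean ± SD.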

[4] = test system: iNOS, COX2, IL-6 and TNF-α protein expression; assay: Western blot of inflammatory protein expression in LPS-treated RAW264.7 cells; type: cell-based; settings: RAW264.7, 2, 1, 0.5 µM 1 h, then LPS 500 ng/mL 24 h
In short: as §1

Row | Compound | MPO in colon tissue [1] | DSS treatment-induced shortening of colon length ([1]; 5% DSS days 1-7, oral E2 10 and 20 mg/kg) | Histopathological symptoms of colon ([1]; 5% DSS days 1-7, oral E2, vs model group) | Levels of COX-2, p-NF-κB and p-Stat3 expression in colon (Western blot) ([1]; DSS-treated mice, oral E2) | Levels of TNF-α, IL-1β and IL-6 in serum (ELISA) ([1]; DSS-treated mice, oral E2) | mRNA expression levels of TNF-α, IL-1β, IL-6, iNOS, COX-2 and TLR4 in colon tissue ([1]; DSS-treated mice, oral E2, RT-qPCR) | Expression of p-p38, p-ERK and p-JNK [2] | Phosphorylation of IκB and p65 proteins [3] | Expression of iNOS, COX2, IL-6 and TNF-α protein [4]
1 | O=C(O)c1cc(/N=N/c2ccc(S(=O)(=O)Nc3ccccn3)cc2)ccc1O [sulfasalazine, Sulfasalazine, reference compound] | significantly reduced |  |  |  |  |  |  |  | 
2 | C#CCOc1ccc(/C=C/c2cc(OC)cc(OC)c2-c2cnnn2C(=O)NCCC)cc1 [E2] | significantly reduced | significantly attenuated | significantly improved these symptoms | decreased | significantly decreased | alleviated | inhibits the expression of p-p38, p-ERK, and p-JNK in a dose-dependent manner | inhibited | significantly inhibited
